These results are taken from ChEMBL document CHEMBL1125907, “Folate analogues. 34. Synthesis and antitumor activity of non-polyglutamylatable inhibitors of dihydrofolate reductase” (J Med Chem, 1991).

Where only a bound is given, the exact number is not on record here.

One test relates to Manca. As to the kind of experiment: Compound was tested for its inhibitory activity manca tumor cell growth. It counts as functional, cell-based. The following applies: Homo sapiens.
Test [1] deals with H35R0.3. The test is described as follows: Compound was tested for inhibition of folinic acid transport in H35 Hepatoma cells; No Inhibition at 50 uM. It counts as functional, cell-based, Rattus norvegicus.
Test [2] has as its system H35R0.3. The test is described as follows: Compound was tested for its inhibitory activity in tumor cell growth in H35 hepatoma cells. It counts as functional, cell-based. The note with it: Rattus norvegicus.
In a further test the target is T1, Dihydrofolate reductase (Homo sapiens, UniProt P00374).
T1 sequence (P00374 whole entry): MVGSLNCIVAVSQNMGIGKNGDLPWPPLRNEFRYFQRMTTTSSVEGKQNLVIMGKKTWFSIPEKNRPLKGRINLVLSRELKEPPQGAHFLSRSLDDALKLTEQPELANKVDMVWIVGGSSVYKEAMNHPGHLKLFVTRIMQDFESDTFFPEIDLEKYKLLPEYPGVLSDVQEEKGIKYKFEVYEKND
As to the kind of experiment: Compound was tested for its inhibitory activity on Recombinant Human Dihydrofolate Reductase.

The test system of test [3] is CCRF-CEM. The test is described as follows: (§1) Relative activity when compared to the activity of aminopterin in CCRF-CEM Human leukemia cell at a concentration of 50 uM. It counts as functional. Put shortly:
(§2)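 Used purified folylpolyglutamate synthetase (FPGS) isolated from CCRF-CEM human leukemia cells. Each compound was tested as an alternative substrate. Activity was read as [3H]glutamate incorporation and expressed relative to aminopterin as reference substrate at 50 μM. Test compounds were examined at concentrations up to 200 μM.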

In test [4] the target is T2, Folylpolyglutamate synthase, mitochondrial (Homo sapiens, UniProt Q05932).
T2 sequence (Q05932 whole entry): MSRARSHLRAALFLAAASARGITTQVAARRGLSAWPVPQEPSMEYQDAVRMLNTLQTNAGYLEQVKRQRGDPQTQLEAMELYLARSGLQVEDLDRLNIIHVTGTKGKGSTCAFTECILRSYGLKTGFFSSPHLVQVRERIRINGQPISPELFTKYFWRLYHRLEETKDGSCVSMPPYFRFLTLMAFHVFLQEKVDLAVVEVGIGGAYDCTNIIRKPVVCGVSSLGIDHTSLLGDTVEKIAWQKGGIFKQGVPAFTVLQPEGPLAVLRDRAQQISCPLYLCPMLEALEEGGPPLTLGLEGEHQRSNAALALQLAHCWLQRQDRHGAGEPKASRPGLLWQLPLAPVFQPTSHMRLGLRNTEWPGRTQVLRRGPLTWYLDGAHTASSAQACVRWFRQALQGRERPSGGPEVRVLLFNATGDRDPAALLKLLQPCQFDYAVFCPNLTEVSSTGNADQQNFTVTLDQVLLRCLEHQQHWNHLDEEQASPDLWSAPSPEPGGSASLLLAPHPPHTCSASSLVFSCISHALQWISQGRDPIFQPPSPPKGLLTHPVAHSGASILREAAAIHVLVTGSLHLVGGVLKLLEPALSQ
As to the kind of experiment: Compound was evaluated for the inhibition of Folyl-polyglutamate synthase in CCRF-CEM Human leukemia cell. Put shortly:
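Purified folylpolyglutamate synthetase from CCRF-CEM human leukemia cells, with 50 µM aminopterin as substrate. Increasing amounts of test compound were added to the assay mixture. Activity was read as [3H]glutamate incorporation, and inhibition was expressed as IC50.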

For test [5], the system named is H35R0.3. As to the kind of experiment: Compound was tested for its inhibitory activity in tumor cell growth in H35R cells. The note with it: Rattus norvegicus. It counts as functional, cell-based.
In test [6] the test system is CCRF-CEM. The test is described as follows: Relative activity when compared to the activity of aminopterin in CCRF-CEM Human leukemia cell at a concentration of 200 uM. It counts as functional. Put shortly: as §2
The subject of test [7] is CCRF-CEM. As to the kind of experiment: Compound was tested for its inhibitory activity in tumor cell growth in CCRF-CEM in human. It counts as functional, cell-based.
Test [8] relates to H35R0.3. As to the kind of experiment: Compound was tested for inhibition of folinic acid transport in H35 Hepatoma cells. It counts as functional, cell-based. The note with it: Rattus norvegicus.
In test [9] the test system is H35R0.3. The test is described as follows: Compound was tested for growth inhibition of H35 Hepatoma cells. It counts as functional, cell-based. The note with it: Rattus norvegicus. The gist of the method: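 H35 hepatoma cells grown 24 h, then exposed to compound for a 6-h pulse (24–30 h); growth read as cell counts after 72 h in culture medium.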
Test [10] has as its system CCRF-CEM. The test is described as §1. It counts as functional. The gist of the method: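 Purified folylpolyglutamate synthetase from CCRF-CEM human leukemia cells; substrate activity measured as [3H]glutamate incorporation with compound up to 200 μM, expressed relative to aminopterin at 50 μM.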
This is another data set of the same source.

In general, IC50 refers to the point on the concentration scale where inhibition reaches its midpoint.

As to `CN(Cc1cnc2nc(N)nc(N)c2n1)c1ccc(C(=O)NC(C(=O)O)C(O)CC(=O)O)cc1` (stereo not drawn), the IC50 in the test with Manca is 0.048 µM; in the test on H35R0.3 [1] it was “No inhibition”; in the test with H35R0.3 [2], 0.085 µM; on Dihydrofolate reductase it was 0.0053 µM; in [4], > 200 µM; in the test on H35R0.3 [5], 5.6 µM. The Relative activity with CCRF-CEM [3] is given as <3.
In the case of `C=C(CC(NC(=O)c1ccc(N(C)Cc2cnc3nc(N)nc(N)c3n2)cc1)C(=O)O)C(=O)O` (stereo not drawn), the IC50 was 0.026 µM with Manca; 0.016 µM with H35R0.3 [2]; 0.0064 µM at Dihydrofolate reductase; > 200 µM in test [4]; 0.03 µM in the test with CCRF-CEM [7]; 21 µM in the test with H35R0.3 [5]. Besides, the figures for the IC50 with H35R0.3 [8] and in the test on H35R0.3 [9] were 7 µM and 3.9 µM, respectively. Besides, the Relative activity with CCRF-CEM [6] is reported as <1.
Consider `CN(Cc1cnc2nc(N)nc(N)c2n1)c1ccc(C(=O)N[C@@H](CCC(=O)O)C(=O)O)cc1` [METHOTREXATE], for which the IC50 in the test with H35R0.3 [8] was 18 µM; in the test with H35R0.3 [9], 0.085 µM.
Take `C=C(CC(NC(=O)c1ccc(C(CC)Cc2cnc3nc(N)nc(N)c3n2)cc1)C(=O)O)C(=O)O` (stereo not drawn): the IC50 in the test on Manca is 0.0038 µM; with H35R0.3 [2], 0.0063 µM; on Dihydrofolate reductase, 0.0058 µM; in test [4] it was 118 µM; in the test on CCRF-CEM [7], 0.0074 µM; in the test with H35R0.3 [5], 14 µM. The figures for the IC50 in the test on H35R0.3 [8] and in the test on H35R0.3 [9] were 1.5 µM and 14 µM, respectively. For the same compound, the Relative activity in the test with CCRF-CEM [6] is on record as <1.
`Nc1nc(N)c2nc(CNc3ccc(C(=O)N[C@@H](CCC(=O)O)C(=O)O)cc3)cnc2n1` [AMINOPTERIN]: the Relative activity in the test on CCRF-CEM [10] was found to be 100.
As to `Nc1nc(N)c2nc(CCc3ccc(C(=O)NC(C(=O)O)C(O)CC(=O)O)cc3)cnc2n1` (stereo not drawn), the IC50 in the test with Manca was 0.029 µM; at Dihydrofolate reductase it was 0.0059 µM; in test [4], > 50 µM. The Relative activity in the test with CCRF-CEM [3] is reported as <3.
Consider `Nc1nc(N)c2nc(CCc3ccc(C(=O)N[C@@H](CCC(=O)O)C(=O)O)cc3)cnc2n1`, for which the IC50 on Dihydrofolate reductase was determined as 0.0041 µM. The compound also registered a Relative activity in the test on CCRF-CEM [3] of 60.
Take `C=C(CC(NC(=O)c1ccc(CCc2cnc3nc(N)nc(N)c3n2)cc1)C(=O)O)C(=O)O` (stereo not drawn): the IC50 in the test with Manca is 0.0099 µM; in the test on H35R0.3 [2], 0.039 µM; on Dihydrofolate reductase it was 0.0088 µM; in test [4], > 200 µM; in the test with CCRF-CEM [7], 0.013 µM; with H35R0.3 [5], 18.4 µM. In addition, the IC50 in the test on H35R0.3 [8] is 5.5 µM; in the test on H35R0.3 [9], > 20 µM. In the test on CCRF-CEM [6], the Relative activity is <2.
